ChEMBL document CHEMBL1129487, “In vivo biodistribution, pharmacokinetic parameters, and brain uptake of 5-halo-y-methoxy(or ethoxy)-5,6-dihydro-3'-azido-3'-deoxythymidine diastereomers as potential prodrugs of 3'-azido-3'-deoxythymidine” (J Med Chem, 1996)
Values belong to the compound of their own block, whether it stands above or below them.

Tests used:
[1] = Concentration in mouse blood 20 min post injection at a dose 240 mocromol/kg; type: ADME, organism-based; conditions: whole blood
Procedure, shortened: (§1)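 Balb/c mice given 240 µmol/kg iv of the test diastereomer (10% DMSO/water vehicle, tail vein). Blood was drawn by cardiac puncture into heparinized syringe at 15, 20, 60 and 90 min. FIAU was added as internal standard, and the sample was extracted by Sep-Pak. AZT and parent were measured by C18 HPLC (water:methanol 7:3, UV 265 nm). Values are the average of two experiments.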

[2] = Concentration in mouse blood 90 min post injection at a dose 240 mocromol/kg; type: ADME; conditions: whole blood; procedure, shortened: as §1
Mus musculus [3] = organism: Mus musculus; test: Thymidine Influx Inhibition constant for the compound in fresh Murine Erythrocytes; type: functional
Procedure, shortened: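 Erythrocytes from B6D2F1 mice, 10% hematocrit in HEPES-buffered saline, were given [methyl-3H]-thymidine (0.1–1.0 mM, four levels) with or without test compound (0.1–2.5 mM, four levels). Zero-trans influx ran 3 s and was stopped with 10 µM NBMPR (final). Cells were perchloric acid extracted and counted, with the zero-time blank subtracted. Ki came from a Dixon plot (1/v vs i), in duplicate.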

[4] = Concentration in mouse blood 60 min post injection at a dose 240 mocromol/kg; type: ADME, organism-based; conditions: whole blood; procedure, shortened: as §1
[5] = Concentration in mouse blood 15 min post injection at a dose 240 mocromol/kg; type: ADME, organism-based; conditions: whole blood; procedure, shortened: as §1
[6] = Partition coefficient for 1-octanol/water was evaluated; type: physicochemical
Mus musculus [7] = organism: Mus musculus; test: Percentage of radioactivity in P1 subregion in mouse brain that contains nuclei and cell debris, after Jugular Vein Injection; type: ADME, organism-based; conditions: in vivo, iv
Procedure, shortened: (§2)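 Brains were pooled from five mice, with cerebella removed, in 0.32 M sucrose. Homogenate was centrifuged at 0-4 °C: P1 at 1000g 10 min, P2 at 10000g 30 min, P3 at 100000g 1 h, S3 supernatant. Protein was by Lowry. Pellets were Protosol-solubilized at 55 °C, then counted by combustion/scintillation.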

Mus musculus [8] = organism: Mus musculus; test: Quantity of anylate in P3 subregion in mouse brain that contains microsomal fraction after Jugular Vein Injection; type: functional, organism-based; procedure, shortened: as §2
Mus musculus [9] = organism: Mus musculus; test: Percentage of radioactivity in S3 which is the soluble fraction in mouse brain after Jugular Vein Injection; type: ADME, organism-based; conditions: in vivo, iv; procedure, shortened: as §2
Mus musculus [10] = organism: Mus musculus; test: Percentage of radioactivity in P3 subregion in mouse brain that contains microsomal fraction after Jugular Vein Injection; type: ADME, organism-based; conditions: in vivo, iv; procedure, shortened: as §2
Mus musculus [11] = organism: Mus musculus; test: Percentage of total protein recovered in P1 subregion in mouse brain that contains nuclei and cell debris, after Jugular Vein Injection; type: ADME, organism-based; conditions: in vivo, iv; procedure, shortened: as §2
Mus musculus [12] = organism: Mus musculus; test: Percentage of total protein recovered in P2 subregion in mouse brain that contains myelin fragments, synaptosomes (pinched-nerve endings), and mitochondria after Jugular Vein Injection; type: ADME, organism-based; conditions: in vivo, iv; procedure, shortened: as §2
Mus musculus [13] = organism: Mus musculus; test: Percentage of total protein recovered in P3 subregion in mouse brain that contains microsomal fraction after Jugular Vein Injection; type: ADME, organism-based; conditions: iv; procedure, shortened: as §2
Mus musculus [14] = organism: Mus musculus; test: Quantity of anylate in P2 subregion in mouse brain that contains myelin fragments, synaptosomes (pinched-nerve endings), and mitochondria after Jugular Vein Injection; type: functional, organism-based; procedure, shortened: as §2
Mus musculus [15] = organism: Mus musculus; test: Distribution of analyte (pmol/mg) in mouse brain regions after Jugular Vein Injection into hippocampus; type: ADME, organism-based; conditions: in vivo, iv
Mus musculus [16] = organism: Mus musculus; test: Distribution of analyte (pmol/mg) in mouse brain regions after Jugular Vein Injection into cerebellum; type: ADME, organism-based; conditions: in vivo, iv
Mus musculus [17] = organism: Mus musculus; test: Distribution of analyte (pmol/mg) in mouse brain regions after Jugular Vein Injection into cortex; type: ADME, organism-based; conditions: in vivo, iv
Mus musculus [18] = organism: Mus musculus; test: Distribution of analyte (pmol/mg) in mouse brain regions after Jugular Vein Injection into hypothalamus; type: ADME, organism-based; conditions: in vivo, iv
Mus musculus [19] = organism: Mus musculus; test: Quantity of anylate in P1 subregion in mouse brain that contains nuclei and cell debris, after Jugular Vein Injection; type: functional; procedure, shortened: as §2
Mus musculus [20] = organism: Mus musculus; test: Distribution of analyte (pmol/mg) in mouse brain regions after Jugular Vein Injection into pons and medulla; type: ADME, organism-based; conditions: in vivo, iv
Mus musculus [21] = organism: Mus musculus; test: Distribution of analyte (pmol/mg) in mouse brain regions after Jugular Vein Injection into striatum; type: ADME, organism-based; conditions: in vivo, iv
Mus musculus [22] = organism: Mus musculus; test: Distribution of analyte (pmol/mg) in mouse brain regions after Jugular Vein Injection into rest of the brain; type: ADME, organism-based; conditions: in vivo, iv
Mus musculus [23] = organism: Mus musculus; test: Percentage of radioactivity in P2 subregion in mouse brain that contains myelin fragments, synaptosomes (pinched-nerve endings), and mitochondria after Jugular Vein Injection; type: ADME, organism-based; conditions: in vivo, iv; procedure, shortened: as §2
Mus musculus [24] = organism: Mus musculus; test: Percentage of total protein recovered in S3 which is the soluble fraction in mouse brain after Jugular Vein Injection; conditions: in vivo, iv
Mus musculus [25] = organism: Mus musculus; test: Quantity of anylate in S3 which is the soluble fraction in mouse brain after Jugular Vein Injection; type: functional; procedure, shortened: as §2
[26] = Half-life for the compound after intravenous administration into BALB/c Mice in plasma samples.; type: ADME, organism-based; conditions: mouse
Procedure, shortened: (§3)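 Tail-vein injection in Balb/c mice at 144 µmol/kg, dissolved in 10% DMSO/water. Three mice per time point were killed by CO2, and blood was taken by cardiac puncture. With FIAU as internal standard, supernatant was Sep-Pak extracted. AZT was quantified by C18 HPLC (water:methanol 7:3, 265 nm; detection limit about 0.5 µg/mL). AUC covers 0 to last sample; t1/2 is from a one-compartment model.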

Mus musculus [27] = test: Pharmacokinetic parameter AUC for the compound after intravenous administration into BALB/c Mice in plasma samples.; type: ADME, organism-based; set-up: concentration or dose not given beside the values; conditions: in vivo; procedure, shortened: as §3

SMILES: CO[C@H]1N(C2CC(N=[N+]=[N-])C(CO)O2)C(=O)NC(=O)[C@]1(C)Br (stereo not given in full)
- Distribution (Mus musculus [7]): 4.6%
- Quantity (Mus musculus [8]): 0.98 pmol/mg
- Distribution (Mus musculus [9]): 88.4%
- Distribution (Mus musculus [10]): 1.4%
- Distribution (Mus musculus [11]): 13.3%
- Ki (Mus musculus [3]): 450 µM
- half-life [26]: 41.8 min
- AUC (Mus musculus [27]): 6740 ng·h/mL
- Distribution (Mus musculus [12]): 53.1%
- Distribution (Mus musculus [13]): 8.7%
- Quantity (Mus musculus [14]): 0.65 pmol/mg
- Distribution (Mus musculus [15]): 0.71 pmol/mg
- Distribution (Mus musculus [16]): 0.72 pmol/mg
- Distribution (Mus musculus [17]): 0.71 pmol/mg
- Distribution (Mus musculus [18]): 1.32 pmol/mg
- Quantity (Mus musculus [19]): 2.08 pmol/mg
- Distribution (Mus musculus [20]): 0.66 pmol/mg
- Distribution (Mus musculus [21]): 0.88 pmol/mg
- Distribution (Mus musculus [22]): 0.71 pmol/mg
- Distribution (Mus musculus [23]): 5.6%
- Distribution (Mus musculus [24]): 24.9%
- Quantity (Mus musculus [25]): 21.8 pmol/mg
- Partition coefficient [6]: 13.2

SMILES: CO[C@H]1N(C2CC(N=[N+]=[N-])C(CO)O2)C(=O)NC(=O)[C@@]1(C)Cl (stereo not given in full)
- Ki (Mus musculus [3]): > 1500 µM
- Partition coefficient [6]: 3.3

SMILES: CO[C@@H]1N(C2CC(N=[N+]=[N-])C(CO)O2)C(=O)NC(=O)[C@@]1(C)I (stereo not given in full)
- Ki (Mus musculus [3]): 200 µM
- half-life [26]: 149 min
- AUC (Mus musculus [27]): 9820 ng·h/mL
- Partition coefficient [6]: 18.8

SMILES: O=c1ccn([C@H]2C[C@H](O)[C@@H](CO)O2)c(=O)[nH]1 [DEOXYURIDINE]
- Ki (Mus musculus [3]): 125 µM

Second part, led by results:

- concentration at 20 min [1]: 12500 ng/mL
- concentration at […] [2]: 1100 ng/mL
- Ki (Mus musculus [3]): 360 µM
- concentration at 1 h [4]: 16300 ng/mL
- concentration at 0.25 h [5]: 28800 ng/mL
- Partition coefficient [6]: 7.6
SMILES: CO[C@H]1N(C2CC(N=[N+]=[N-])C(CO)O2)C(=O)NC(=O)[C@]1(C)Cl (stereo not given in full)

- Distribution (Mus musculus [7]): 5.2%
- Distribution (Mus musculus [9]): 84.7%
- Distribution (Mus musculus [10]): 2.4%
- Distribution (Mus musculus [11]): 11.9%
- Distribution (Mus musculus [12]): 43%
- Distribution (Mus musculus [13]): 17.6%
- Distribution (Mus musculus [15]): 1.1 pmol/mg
- Distribution (Mus musculus [16]): 0.66 pmol/mg
- Distribution (Mus musculus [17]): 0.66 pmol/mg
- Distribution (Mus musculus [18]): 1.1 pmol/mg
- Distribution (Mus musculus [20]): 0.62 pmol/mg
- Distribution (Mus musculus [21]): 0.85 pmol/mg
- Distribution (Mus musculus [22]): 0.83 pmol/mg
- Distribution (Mus musculus [23]): 7.7%
- Distribution (Mus musculus [24]): 27.5%
SMILES: CCO[C@H]1N(C2CC(N=[N+]=[N-])C(CO)O2)C(=O)NC(=O)[C@]1(C)Br (stereo not given in full)
- Quantity (Mus musculus [8]): 1.21 pmol/mg
- Quantity (Mus musculus [14]): 1.62 pmol/mg
- Quantity (Mus musculus [19]): 3.96 pmol/mg
- Quantity (Mus musculus [25]): 27.8 pmol/mg

- concentration at 20 min [1]: 2500 ng/mL
- concentration at […] [2]: < 1000 ng/mL
- Ki (Mus musculus [3]): 1330 µM
- half-life [26]: 23.5 min
- AUC (Mus musculus [27]): 11800 ng·h/mL
- concentration at 0.25 h [5]: 2500 ng/mL
- Partition coefficient [6]: 1.3
SMILES: Cc1cn([C@H]2C[C@H](N=[N+]=[N-])[C@@H](CO)O2)c(=O)[nH]c1=O [ZIDOVUDINE]

- Ki (Mus musculus [3]): 350 µM
- half-life [26]: 33.6 min
- AUC (Mus musculus [27]): 12500 ng·h/mL
- Partition coefficient [6]: 10.6
SMILES: CO[C@H]1N(C2CC(N=[N+]=[N-])C(CO)O2)C(=O)NC(=O)[C@]1(C)I (stereo not given in full)

- Ki (Mus musculus [3]): 500 µM
- half-life [26]: 31.1 min
- AUC (Mus musculus [27]): 13500 ng·h/mL
- Partition coefficient [6]: 16.7
SMILES: CO[C@@H]1N(C2CC(N=[N+]=[N-])C(CO)O2)C(=O)NC(=O)[C@@]1(C)Br (stereo not given in full)
